In ChEMBL document CHEMBL1154588, “Evaluation of triazolamers as active site inhibitors of HIV-1 protease” (Bioorg Med Chem Lett, 2009):

Biological target: Protease (Human immunodeficiency virus 1, UniProt Q9YQ12)
Assay: Inhibition of HIV1 protease by FRET-based assay
Procedure, shortened: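 HIV-1 protease activity was read out by a FRET-based protease assay, following a previously described method. Triazolamer solutions were made up in 10% DMSO in aqueous buffer for the assay.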

Sequence of Protease (Q9YQ12 whole entry): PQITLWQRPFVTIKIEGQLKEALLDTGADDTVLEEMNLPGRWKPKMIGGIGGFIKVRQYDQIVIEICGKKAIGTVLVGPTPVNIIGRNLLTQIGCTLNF

| IC50 | Ki | SMILES |
| --- | --- | --- |
| 101 µM | – | CC(C)[C@@H](c1cn([C@@H](Cc2ccccc2)c2cn([C@@H](Cc3ccccc3)c3cn([C@H](c4cn([C@H](C)c5ccccc5)nn4)C(C)C)nn3)nn2)nn1)n1cc(CCc2ccccc2)nn1 |
| 78 µM | – | C[C@H](c1ccccc1)n1cc([C@H](Cc2ccccc2)n2cc([C@H](Cc3ccccc3)n3cc([C@@H](N)Cc4ccccc4)nn3)nn2)nn1 |
| 129 µM | – | CC(C)[C@H](N)c1cn([C@@H](Cc2ccccc2)c2cn([C@@H](Cc3ccccc3)c3cn([C@H](C)c4ccccc4)nn3)nn2)nn1 |
| > 500 µM | 500 µM | CNC(=O)[C@H](C(C)C)n1cc([C@H](Cc2ccccc2)n2cc([C@H](Cc3ccccc3)n3cc([C@@H](N)C(C)C)nn3)nn2)nn1 |
| 29 µM | 25 µM | C[C@H](c1ccccc1)n1cc([C@H](Cc2ccccc2)n2cc([C@H](Cc3ccccc3)n3cc([C@H](Cc4ccccc4)n4cc([C@@H](N)Cc5ccccc5)nn4)nn3)nn2)nn1 |
| 72 µM | – | CNC(=O)[C@H](Cc1ccccc1)n1cc([C@H](Cc2ccccc2)n2cc([C@H](Cc3ccccc3)n3cc([C@H](Cc4ccccc4)n4cc([C@@H](N)Cc5ccccc5)nn4)nn3)nn2)nn1 |
| 60 µM | – | CC(C)[C@H](N)c1cn([C@@H](Cc2ccccc2)c2cn([C@@H](Cc3ccccc3)c3cn([C@H](c4cn([C@H](C)c5ccccc5)nn4)C(C)C)nn3)nn2)nn1 |
| 131 µM | – | CC(C)[C@H](N)c1cn([C@H](c2cn([C@@H](Cc3ccccc3)c3cn([C@H](c4cn([C@H](C)c5ccccc5)nn4)C(C)C)nn3)nn2)C(C)C)nn1 |
| 25 µM | 25 µM | NCCNC(=O)[C@H](Cc1ccccc1)n1cc([C@H](Cc2ccccc2)n2cc([C@H](Cc3ccccc3)n3cc([C@H](Cc4ccccc4)n4cc([C@@H](N)Cc5ccccc5)nn4)nn3)nn2)nn1 |
| > 500 µM | 500 µM | CNC(=O)[C@H](C(C)C)n1cc([C@H](Cc2ccccc2)n2cc([C@H](Cc3ccccc3)n3cc([C@H](C)N)nn3)nn2)nn1 |
